One data set concerns A549. Kind of data set: MTT anti-proliferative assay, A549. Type of data set: cell-based, human.
The test system of another data set is MCF-7. The data set can be described thus: MTT anti-proliferative assay, MCF-7. It is filed as cell-based, human. For orientation: Tetrazolium assays rely on reduction of a dye to a coloured formazan, in cell work by metabolically active cells.
Another data set has as its system WI-38. Kind of data set: Safety assay. To be noted: for IC50: Homo sapiens, WI-38, read-out: Cell lines IC50 WI-38.
Another data set concerns the target EGFR^WT (Homo sapiens, UniProt P00533). Kind of data set: EGFR^WT kinase inhibition. It is filed as biochemical.
The next data set has as its target EGFR^T790M (Homo sapiens, UniProt P00533, T790M). Kind of data set: EGFR^T790M kinase inhibition. It is filed as biochemical.
In data set [1] the test system is A549 cells. The data set can be described thus: Cell cycle analysis by flow cytometry. It is filed as cell-based, human. To be noted: A549, 17.79 µM, 72 h. In outline: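 A549 cells were exposed to the test compound at 17.79 μM for 72 h, with untreated A549 cells as comparator. Cell-cycle distribution was read by flow cytometry as the percentage of the population in Sub-G1, G1, S and G2/M phases.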
On the technique in general: In flow cytometry, cells or beads pass a laser one at a time.

Data set [2] deals with A549 cells. Kind of data set: Apoptosis analysis, Annexin-V/propidium iodide staining. Type of data set: cell-based, human. To be noted: A549, 17.79 µM, 72 h. In outline: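 Annexin-V-FITC/propidium iodide double staining of A549 cells exposed to the test compound (17.79 μM, 72 h), analysed by flow cytometry.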
The next data set has as its system BAX and Bcl-2 genes. Kind of data set: BAX and Bcl-2 gene expression by quantitative RT-PCR. To be noted: A549, 17.79 µM, 72 h. Type of data set: cell-based, human.
Setting [3] is: Homo sapiens, A549, read-out: Cell lines IC50 A549.
Where [4] appears, read: Homo sapiens, MCF7, read-out: Cell lines IC50 MCF-7.

Several values for one entry are separate records, joined by “and”; a condition that tells them apart may be missing. Identical values can stand only once. Like-named read-outs stand apart in the source and are kept apart here.

EGFR^WT, sequence (P00533 25-1210): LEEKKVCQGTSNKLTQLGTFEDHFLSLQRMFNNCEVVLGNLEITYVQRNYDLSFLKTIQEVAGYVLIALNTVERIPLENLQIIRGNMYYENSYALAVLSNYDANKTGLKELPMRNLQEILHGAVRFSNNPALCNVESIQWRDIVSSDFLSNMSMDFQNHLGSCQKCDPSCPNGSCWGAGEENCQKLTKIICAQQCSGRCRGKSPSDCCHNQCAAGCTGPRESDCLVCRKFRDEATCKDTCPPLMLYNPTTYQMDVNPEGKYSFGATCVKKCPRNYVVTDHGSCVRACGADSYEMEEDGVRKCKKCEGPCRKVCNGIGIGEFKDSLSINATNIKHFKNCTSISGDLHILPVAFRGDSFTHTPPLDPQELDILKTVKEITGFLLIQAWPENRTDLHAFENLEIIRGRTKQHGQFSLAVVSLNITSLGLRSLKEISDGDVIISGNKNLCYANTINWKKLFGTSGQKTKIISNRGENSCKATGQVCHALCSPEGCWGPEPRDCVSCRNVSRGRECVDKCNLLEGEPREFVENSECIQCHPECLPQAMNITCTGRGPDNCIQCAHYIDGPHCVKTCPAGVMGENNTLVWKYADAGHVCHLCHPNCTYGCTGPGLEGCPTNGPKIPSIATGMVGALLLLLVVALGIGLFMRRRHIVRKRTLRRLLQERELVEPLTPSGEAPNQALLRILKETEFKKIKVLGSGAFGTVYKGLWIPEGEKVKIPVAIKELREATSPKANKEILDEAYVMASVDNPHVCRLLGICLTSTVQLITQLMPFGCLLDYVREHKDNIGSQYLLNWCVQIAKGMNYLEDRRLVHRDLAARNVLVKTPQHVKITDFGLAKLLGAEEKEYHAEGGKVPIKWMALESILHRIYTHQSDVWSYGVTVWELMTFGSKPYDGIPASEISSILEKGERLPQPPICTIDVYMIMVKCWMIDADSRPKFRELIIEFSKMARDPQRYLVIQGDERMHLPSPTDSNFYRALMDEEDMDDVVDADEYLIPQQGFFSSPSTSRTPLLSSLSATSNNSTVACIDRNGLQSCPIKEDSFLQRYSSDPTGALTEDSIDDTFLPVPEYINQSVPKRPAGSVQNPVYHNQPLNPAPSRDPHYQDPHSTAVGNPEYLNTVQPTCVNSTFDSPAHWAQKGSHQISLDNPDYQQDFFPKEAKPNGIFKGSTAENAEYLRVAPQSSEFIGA
EGFR^T790M, sequence (P00533 25-1210 T790M): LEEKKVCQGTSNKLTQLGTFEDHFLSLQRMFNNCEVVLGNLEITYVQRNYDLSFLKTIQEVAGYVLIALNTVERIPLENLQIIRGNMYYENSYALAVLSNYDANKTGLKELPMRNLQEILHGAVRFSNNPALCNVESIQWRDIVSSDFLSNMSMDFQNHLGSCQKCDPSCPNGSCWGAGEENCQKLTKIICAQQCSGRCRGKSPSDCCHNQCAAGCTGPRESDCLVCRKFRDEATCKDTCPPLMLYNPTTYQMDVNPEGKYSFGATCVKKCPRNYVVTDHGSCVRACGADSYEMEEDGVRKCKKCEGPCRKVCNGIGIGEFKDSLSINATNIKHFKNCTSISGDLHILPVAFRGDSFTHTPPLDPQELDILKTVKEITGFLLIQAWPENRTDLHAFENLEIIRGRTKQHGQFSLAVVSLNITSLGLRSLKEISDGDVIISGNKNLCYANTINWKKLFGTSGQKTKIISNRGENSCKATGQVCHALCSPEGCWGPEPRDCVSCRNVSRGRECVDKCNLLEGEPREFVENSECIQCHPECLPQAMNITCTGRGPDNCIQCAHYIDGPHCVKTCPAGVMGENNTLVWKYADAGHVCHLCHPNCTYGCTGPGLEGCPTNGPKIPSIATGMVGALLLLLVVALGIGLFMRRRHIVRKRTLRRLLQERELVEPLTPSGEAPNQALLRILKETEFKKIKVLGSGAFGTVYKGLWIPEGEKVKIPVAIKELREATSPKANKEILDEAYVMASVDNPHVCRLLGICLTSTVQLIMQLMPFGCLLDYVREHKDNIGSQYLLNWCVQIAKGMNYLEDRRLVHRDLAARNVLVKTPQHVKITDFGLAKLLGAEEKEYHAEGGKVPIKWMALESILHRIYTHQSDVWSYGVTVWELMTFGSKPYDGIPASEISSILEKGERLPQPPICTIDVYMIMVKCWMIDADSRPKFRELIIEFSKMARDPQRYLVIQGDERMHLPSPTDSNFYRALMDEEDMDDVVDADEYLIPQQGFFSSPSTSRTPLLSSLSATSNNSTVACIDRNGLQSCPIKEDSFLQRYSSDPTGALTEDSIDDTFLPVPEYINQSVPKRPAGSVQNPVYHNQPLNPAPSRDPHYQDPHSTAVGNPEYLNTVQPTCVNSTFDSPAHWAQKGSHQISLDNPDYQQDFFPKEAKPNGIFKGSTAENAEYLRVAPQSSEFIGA

A word on the IC50: it is the point on the concentration scale where inhibition reaches its midpoint. For `C#Cc1cccc(Nc2ncnc3cc(OCCOC)c(OCCOC)cc23)c1` [Erlotinib, reference compound], the IC50 with A549 (setting [3]) was found to be 4.18 µM; in the data set on MCF-7 (setting [4]), 14.3 µM; with WI-38, 28.5 µM.
Consider `CC1CCc2c(sc3ncnc(Nc4ccc(N)cc4)c23)C1` (centres unmarked) [5d, N^1-(7-Methyl-5,6,7,8-tetrahydro[1]benzothieno[2,3-d]pyrimidin-4-yl)benzene-1,4-diamine], for which the IC50 in the data set on A549 (setting [3]) turned out to be 34.8 µM; in the data set with MCF-7 (setting [4]) it was 35.5 µM.
In the case of `CC1CCc2c(sc3ncnc(Nc4ccc(Cl)cc4)c23)C1` (centres unmarked) [5a, N-(4-Chlorophenyl)-7-methyl-5,6,7,8-tetrahydrobenzo[4,5]thieno[2,3-d]pyrimidin-4-amine], the half-inhibitory concentration (IC50) was 20.6 µM in the data set with A549 (setting [3]) and 29.3 µM in the data set on MCF-7 (setting [4]).
For `CC1CCc2c(sc3ncnc(NNC(N)=S)c23)C1` (centres unmarked) [7a, 2–(7-Methyl-5,6,7,8-tetrahydro[1]benzothieno[2,3-d]pyrimidin-4-yl)hydrazine carbothioamide], the IC50 was 28.7 µM with A549 (setting [3]) and 35.7 µM in the data set on MCF-7 (setting [4]).
For `CC1CCc2c(sc3ncnc(NN)c23)C1` (centres unmarked) [7b, 4-Hydrazinyl-7-methyl-5,6,7,8-tetrahydro[1]benzothieno[2,3-d]pyrimidine], in that order: 18.4 µM and 23.7 µM.
Consider “N-((7-Methyl-5,6,7,8-tetrahydro[1]benzothieno[2,3-d]pyrimidin-4-yl)methyl) aniline [compound 6]”, for which the IC50 in the data set on A549 (read-out: Cell lines IC50 A549, MTT, mean of three experiments) was determined as 21.2 µM; in the data set with MCF-7 (read-out: Cell lines IC50 MCF-7, MTT, mean of three experiments) it was 26.6 µM.
As to `CC1CCc2c(sc3ncnc(Nc4ccccc4F)c23)C1` (centres unmarked) [5b, N-(2-Fluorophenyl)-7-methyl-5,6,7,8-tetrahydrobenzo[4,5]thieno[2,3-d]pyrimidin-4-amine], the IC50 in the data set on A549 (setting [3]) worked out at 17.8 µM. The IC50 with MCF-7 (setting [4]) is 22.7 µM. Also, half-maximal inhibition against EGFR^WT (IC50) required 0.0372 µM. Also, it took 0.204 µM to reach half-maximal inhibition against EGFR^T790M (IC50). In the data set with A549 cells [1], the “Cell cycle distribution % G2/M” value was 38.61% and 38.61 ± 2.11 %; the “Cell cycle distribution %G1” value was 23.19% and 23.19 ± 2.18 %; the “Cell cycle distribution %S” value is 37.66% and 37.66 ± 4.19 %; the “Cell cycle distribution %Sub-G1” value is 0.54% and 0.54 ± 0.09%. In the data set on A549 cells [2], the “Apoptosis Early (right bottom)” value was 17.84% and 17.84 ± 3.68%; the “Apoptosis Late (right top)” value was 45.71% and 45.71 ± 5.77 %; the “Necrosis (left top)” value amounted to 2.12 ± 0.11; the “Viable (left bottom)” value is listed as 34.33 ± 2.20. Besides, in the data set with BAX and Bcl-2 genes (control set to 1), the BAX/Bcl-2 ratio is 8.3 fold change and 8.35 ± 1.09 fold change; the “Gene expression BAX” value is 3 fold change and 2.97 ± 0.14 fold change; the “Gene expression Bcl-2” value was found to be 0.37 ± 0.06 fold change. The “downregulation of the Bcl-2 gene” value in the data set with BAX and Bcl-2 genes (vs untreated cells) is 3 fold. Further, the IC50 in the data set with WI-38 was 70.1 µM. For the same molecule, in the data set on WI-38 (ratio of WI-38 IC50 values vs erlotinib), the “times safer against WI-38 than erlotinib” value was determined as 2.5 fold.
Consider `CC1CCc2c(sc3ncnc(Nc4ccc(S(N)(=O)=O)cc4)c23)C1` (centres unmarked) [5f, 4-((7-Methyl-5,6,7,8-tetrahydrobenzo[4,5]thieno[2,3-d]pyrimidin-4-yl)amino)benzene sulphonamide], for which the IC50 with A549 (setting [3]) amounted to 17.5 µM; in the data set with MCF-7 (setting [4]), 21.4 µM; against EGFR^WT, 0.0356 µM.
Take `CC1CCc2c(sc3ncnc(Nc4ccccc4S(N)(=O)=O)c23)C1` (centres unmarked) [5e, 2-((7-Methyl-5,6,7,8-tetrahydrobenzo[4,5]thieno[2,3-d]pyrimidin-4-yl)amino)benzene sulphonamide]: the IC50 was found to be 19.9 µM in the data set with A549 (setting [3]) and 29.2 µM in the data set with MCF-7 (setting [4]).
In the case of `COc1ccc(Nc2ncnc3sc4c(c23)CCC(C)C4)cc1` (centres unmarked) [5c, N-(4-Methoxyphenyl)-7-methyl-5,6,7,8-tetrahydrobenzo[4,5]thieno[2,3-d]pyrimidin-4-amine], the values for the IC50 in the data set with A549 (setting [3]) and in the data set with MCF-7 (setting [4]) were 27.1 µM and 30 µM, respectively.

The values are drawn from paper PMC10251802 (Journal of Enzyme Inhibition and Medicinal Chemistry, 2023).
